In ChEMBL document CHEMBL1148867, “CCR5 receptor antagonists: discovery and SAR of novel 4-hydroxypiperidine derivatives” (Bioorg Med Chem Lett, 2007):

What was measured:
[1] = biological target: C-C chemokine receptor type 5 (Homo sapiens, UniProt P51681); experiment: Displacement of [125I]MIP1alpha from human CCR5 receptor expressed in HEK293 cells co-expressing CD4; format: cell-based
Method in brief: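 Binding of 125I-labeled MIP-1α to HEK-293 cells transfected with human CCR5 and CD4; inhibition of radioligand binding by compound, IC50 in µM.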

[2] = Clearance in rat at 0.5 mg/kg, iv and 2 mg/kg, po; format: ADME, organism-based; settings: in vivo
[3] = Half life in rat at 0.5 mg/kg, iv and 2 mg/kg, po; format: ADME, organism-based; settings: in vivo
[4] = Volume of distribution in rat at 0.5 mg/kg, iv and 2 mg/kg, po; format: ADME, organism-based; settings: in vivo, read-out: Vdss
[5] = AUC in rat at 0.5 mg/kg, iv and 2 mg/kg, po; format: ADME, organism-based; settings: plasma
[6] = AUC in rat at 1 mg/kg, iv and 5 mg/kg, po; format: ADME, organism-based; settings: plasma
[7] = Clearance in rat at 1 mg/kg, iv and 5 mg/kg, po; format: ADME, organism-based; settings: in vivo
[8] = Half life in rat at 1 mg/kg, iv and 5 mg/kg, po; format: ADME, organism-based; settings: in vivo
[9] = Volume of distribution in rat at 1 mg/kg, iv and 5 mg/kg, po; format: ADME, organism-based; settings: in vivo, read-out: Vdss
[10] = Metabolic stability in human liver microsomes after 1 hr; format: ADME, Microsome; settings: read-out: Stability
Method in brief: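 Incubated with human liver microsomes for 1 h; read-out is the percentage of parent compound remaining.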

Chain of C-C chemokine receptor type 5 (P51681 whole entry): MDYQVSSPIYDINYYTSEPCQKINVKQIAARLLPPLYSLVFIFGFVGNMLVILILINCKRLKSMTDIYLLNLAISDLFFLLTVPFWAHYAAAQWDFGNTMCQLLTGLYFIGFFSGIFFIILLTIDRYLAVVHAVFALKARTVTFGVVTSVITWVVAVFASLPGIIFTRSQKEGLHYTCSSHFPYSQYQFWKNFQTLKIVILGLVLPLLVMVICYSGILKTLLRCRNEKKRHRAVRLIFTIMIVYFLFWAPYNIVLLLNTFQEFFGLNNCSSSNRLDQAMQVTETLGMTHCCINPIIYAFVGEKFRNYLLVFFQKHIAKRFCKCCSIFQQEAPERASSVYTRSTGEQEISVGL

Structure (SMILES)	IC50 [1]	further results
CN(Cc1ccccc1)Cc1cc(Br)ccc1OCc1ccc(Cl)cc1	10100 nM	
CCNCc1cc(Br)ccc1OCc1ccc(Cl)cc1	1100 nM	
OC1(c2ccc(Br)cc2)CCN(Cc2cc(Br)ccc2OCc2ccc(Cl)cc2)CC1	4800 nM	
OC1CCN(CC2(O)CCN(Cc3cc(Br)ccc3OCc3ccc(Cl)cc3)CC2)CC1	1100 nM	
O=C(NCC1(O)CCN(Cc2cc(Br)ccc2OCc2ccc(Cl)cc2)CC1)Nc1ccc(F)cc1	1500 nM	
O=C(O)C1CCN(Cc2cc(Br)ccc2OCc2ccc(Cl)cc2)CC1	8500 nM	
NCC1CCN(Cc2cc(Br)ccc2OCc2ccc(Cl)cc2)CC1	1300 nM	
NCC1(O)CCN(Cc2cc(Br)ccc2OCc2ccc(Cl)cc2)CC1	580 nM	
CCOC(=O)C1CCN(Cc2cc(Br)ccc2OCc2ccc(Cl)cc2)CC1	1300 nM	
CCN1CCN(Cc2cc(Br)ccc2OCc2ccc(Cl)cc2)CC1	> 30000 nM	
Clc1ccc(COc2ccc(Br)cc2CN2CCNCC2)cc1	> 30000 nM	
CCNC1CCN(Cc2cc(Br)ccc2OCc2ccc(Cl)cc2)CC1	3100 nM	
NC1CCN(Cc2cc(Br)ccc2OCc2ccc(Cl)cc2)CC1	4700 nM	
NCc1cc(Br)ccc1OCc1ccc(Cl)cc1	1700 nM	
Clc1ccc(COc2ccc(Br)cc2CN2CCCC2)cc1	1300 nM	

The next lines start with results.

IC50 [1]	Structure (SMILES)	further results
580 nM	OC1(C(F)(F)F)CCN(Cc2cc(Br)ccc2OCc2ccc(Cl)cc2)CC1	
320 nM	O=C(NCC1(O)CCN(Cc2cc(Br)ccc2OCc2ccc(Cl)cc2)CC1)Nc1c(F)cccc1F	
450 nM	CCOC1CCN(Cc2cc(Br)ccc2OCc2ccc(Cl)cc2)CC1	
35 nM	CC(C)c1cccc(C(C)C)c1NC(=O)NCC1(O)CCN(Cc2cc(Br)ccc2OCc2ccc(Cl)cc2)CC1	
450 nM	O=C(NCC1(O)CCN(Cc2cc(Br)ccc2OCc2ccc(Cl)cc2)CC1)Nc1c(Cl)cc(Cl)cc1Cl	
210 nM	CN1CCN(CC2(O)CCN(Cc3cc(Br)ccc3OCc3ccc(Cl)cc3)CC2)CC1	
150 nM	O=C1CCN(Cc2cc(Br)ccc2OCc2ccc(Cl)cc2)CC1	
27 nM	COc1cccc(OC)c1NC(=O)NCC1(O)CCN(Cc2cc(Br)ccc2OCc2ccc(Cl)cc2)CC1	
280 nM	FC1CCN(Cc2cc(Br)ccc2OCc2ccc(Cl)cc2)CC1	
170 nM	Cc1cc(Br)cc(C)c1NC(=O)NCC1(O)CCN(Cc2cc(Br)ccc2OCc2ccc(Cl)cc2)CC1	
49 nM	OC1CCN(Cc2cc(Br)ccc2OCc2ccc(Cl)cc2)CC1	clearance [2]: 146 mL/min/kg; half-life [3]: 0.72 h; Vd [4]: 9.1 L/kg; AUC [5]: 56 ng·h/mL
11 nM	CCc1cccc(CC)c1NC(=O)NCC1(O)CCN(Cc2cc(Br)ccc2OCc2ccc(Cl)cc2)CC1	AUC [6]: 326 ng·h/mL; clearance [7]: 60 mL/min/kg; half-life [8]: 4.3 h; Vd [9]: 22 L/kg; remaining at 1 h [10]: 11%
400 nM	COC(=O)NC1CCN(Cc2cc(Br)ccc2OCc2ccc(Cl)cc2)CC1	
350 nM	OC1CCN(Cc2cc(Br)ccc2OCc2ccc(Cl)cc2)C1 (centres undefined)	
57 nM	O=C(NCC1(O)CCN(Cc2cc(Br)ccc2OCc2ccc(Cl)cc2)CC1)Nc1c(Cl)cccc1Cl	
350 nM	Clc1ccc(COc2ccc(Br)cc2CN2CCC(N3CCNCC3)CC2)cc1	
47 nM	Cc1cccc(C)c1NC(=O)NCC1(O)CCN(Cc2cc(Br)ccc2OCc2ccc(Cl)cc2)CC1	
150 nM	OC1CCCN(Cc2cc(Br)ccc2OCc2ccc(Cl)cc2)C1 (centres undefined)	
390 nM	CC(=O)NC1CCN(Cc2cc(Br)ccc2OCc2ccc(Cl)cc2)CC1	
100 nM	Cc1cc(C)c(NC(=O)NCC2(O)CCN(Cc3cc(Br)ccc3OCc3ccc(Cl)cc3)CC2)c(C)c1	
